# Bioassay records: PubChem BioAssay, several laboratories
# Compounds with a hit are over-represented: about 1.6% of the library has one in this group of screens.
# Dynein cargo inh – dynein cargo transport inhibition; 3617.4 mouse cells, GR-EGFP nuclear translocation imaging; test concentration mostly 20 µM; stimulated with dexamethasone, 1 µM; hits give low values; z-score, hits read low; hit rate 0.47% among 220,000;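 active = plate z-score of nuclear minus cytoplasmic receptor signal below a set negative limit, without overly bright fluorescence or cell loss, cut at about -3.5 in these data, passing the limit was not always enough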;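 also: z-score of nuclear minus cytoplasmic ring GR-EGFP intensity difference per well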
#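 Medium: Induction medium lacking tetracycline, stripped serum | Probe or stimulus: 1.0 µM final dexamethasone stimulus | Schedule: 48 h induction, then 1 h compound, then 30 min agonist, 37 °C | Signal: Automated 10x imaging of fixed Hoechst-stained cells | Evaluation: Per-cell GR-EGFP intensity, nucleus versus surrounding cytoplasmic ring, well-averaged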
# NOD2 RIPK2 PPI – blocks binding of human NOD2 to RIPK2. O43353. CHO BLA complementation NOD2-RIPK2, CCF4 ratio. inhibition, % at 4.98 µM. hit rate 0.38% among 360,000. AID 624267; in the data active = inhibition above about 21%;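 also: 0% = vehicle only and 100% = reference blocker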
# TLR9-MyD88 inh – TLR9-MyD88 interaction inhibition. CHO BLA complementation TLR9-MyD88, CCF4 FRET ratio. AID 504734. Q9NR96+Q99836. inhibition, % at 4.98 µM. hit rate 0.21% among 340,000;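 active = inhibition above the mean over all tested compounds plus 3 SD, cut at about 21% in these data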;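 also: 0% = DMSO only wells and 100% = clavulanate BLA inhibitor control wells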
# B2AR ag – agonists of human beta-2 adrenergic receptor inducing internalization; AID 504454; response, % (concentration not given with the values); Am2.2-beta2AR cells, FAP receptor internalization, flow cytometry; P07550; hit rate 0.43% among 340,000;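 active = response above a set limit, near 3 SD of response in nonfluorescent compounds, cut at about 42% in these data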
# TLR4-MyD88 BLA – blocks binding of human TLR4 to MyD88; inhibition, % at 8.4 µM; HeLa CL3-4 TLR4/MyD88 BLA complementation, FRET ratio; hit rate 0.18% among 200,000; O00206+Q99836; in the data active = inhibition above about 25%;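 also: 0% = vehicle and 100% = reference inhibitor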
# ABHD5-PLIN5 inh – blocks binding of human ABHD5 to perilipin-5; inhibition, % at 4 µM; hit rate 0.78% among 360,000; Split G. princeps luciferase complementation, luminescence, 4 h; AID 602281;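 active = inhibition above the mean inhibition across every tested compound plus 3 SD, cut at about 22% in these data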;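 also: 0% = DMSO only wells and the 100% control is not disclosed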
# Target sequence (Q00G26 whole entry, looked up): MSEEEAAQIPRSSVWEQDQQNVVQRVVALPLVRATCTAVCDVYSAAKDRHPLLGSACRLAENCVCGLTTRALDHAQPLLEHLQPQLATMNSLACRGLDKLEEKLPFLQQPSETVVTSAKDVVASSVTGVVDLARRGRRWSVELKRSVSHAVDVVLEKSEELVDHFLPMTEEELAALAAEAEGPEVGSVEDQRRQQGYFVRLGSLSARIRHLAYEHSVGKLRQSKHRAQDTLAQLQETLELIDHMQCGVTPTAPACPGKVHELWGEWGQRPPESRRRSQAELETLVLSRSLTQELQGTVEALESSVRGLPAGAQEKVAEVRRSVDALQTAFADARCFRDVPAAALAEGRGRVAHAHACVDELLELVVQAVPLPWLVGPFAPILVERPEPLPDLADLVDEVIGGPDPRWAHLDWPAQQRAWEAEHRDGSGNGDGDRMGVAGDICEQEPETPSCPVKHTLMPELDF
# Target sequence (Q8WTS1 whole entry, looked up): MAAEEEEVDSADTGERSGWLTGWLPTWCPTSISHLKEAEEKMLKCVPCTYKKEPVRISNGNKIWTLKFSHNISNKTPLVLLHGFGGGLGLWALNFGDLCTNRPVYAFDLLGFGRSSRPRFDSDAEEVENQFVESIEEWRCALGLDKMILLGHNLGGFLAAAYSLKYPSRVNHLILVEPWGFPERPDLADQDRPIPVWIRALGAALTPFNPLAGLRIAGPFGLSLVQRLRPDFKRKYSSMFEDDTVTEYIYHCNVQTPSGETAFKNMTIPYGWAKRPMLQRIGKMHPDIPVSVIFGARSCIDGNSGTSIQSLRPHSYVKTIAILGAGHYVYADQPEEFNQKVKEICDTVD
# TLR9-MyD88 cf – TLR9-MyD88 interaction inhibition, confirmation; AID 540250; shares compounds with TLR9-MyD88 inh; CHO TLR9/MyD88 BLA complementation, CCF4 FRET ratio; hit rate 51% among 680; inhibition, % at 4.98 µM;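 active = mean inhibition across three repeats above about 21% taken from the earlier screen, limit read from the data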;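 also: blue over green emission ratio reports constitutive TLR9 MyD88 association via BLA complementation; 0% = DMSO vehicle wells and 100% = clavulanate BLA inhibitor wells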
# BLA counter – counter-screen for TLR9-MyD88 inhibitors: non-selective beta-lactamase inhibitors. inhibition, % at 4.98 µM. hit rate 7% among 680. shares compounds with TLR9-MyD88 inh. CHO-BLA cells, CCF4 FRET ratio, BLA reporter;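 active = mean inhibition above a 50% cutoff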;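 also: counterscreen of TLR9-MyD88 hits on CMV-driven BLA in CHO-K1 cells; 0% = DMSO alone and 100% = clavulanate blocking BLA; higher means less blue over green ratio so more BLA blockade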
# TLR9 CHO tox – CHO cell toxicity counter-screen for TLR9-MyD88 inhibitors | shares compounds with TLR9-MyD88 inh | TLR9-MyD88 CHO cells cytotoxicity, luminescence | inhibition, % at 4.98 µM | hit rate 39% among 680; in the data active = inhibition above about 11%
# * = called active by the depositor; nt = no result shown.
SMILES,Dynein cargo inh,NOD2 RIPK2 PPI,TLR9-MyD88 inh,B2AR ag,TLR4-MyD88 BLA,ABHD5-PLIN5 inh,TLR9-MyD88 cf,BLA counter,TLR9 CHO tox
COc1ccc(NC(=O)CN(C)C(=O)C2=NN(c3ccccc3)C(=O)CC2)cc1,nt,5,1,5,nt,4,nt,nt,nt
O=C(CSc1nc(O)cc(=O)n1-c1ccccc1)NCc1ccccc1,0.43,11,21*,-5,-10,2,2,3,-1
Cc1snc2sc(C(=O)c3ccc(Br)cc3)c(N)c12,-2,5,1,-12,19,-3,nt,nt,nt
COc1ccccc1S(=O)(=O)N(C)C[C@H]1OCc2cn(nn2)CCCC(=O)N([C@@H](C)CO)C[C@@H]1C,nt,8,-10,nt,nt,10,nt,nt,nt
O=C(OCn1ncc(Cl)c(Cl)c1=O)c1cccc(C(F)(F)F)c1,-1.3,48*,30*,42,17,4,24*,12,97*
COc1ccc(/C=C/C(=O)NC(=S)Nc2ccc(S(=O)(=O)Nc3ccc(OC)nn3)cc2)cc1,1.7,-5,27*,1,-4,-4,-4,-1,-1
CN(C)c1ccc(NC2=C(Cl)C(=O)c3ccccc3C2=O)cc1,-2.5,8,25*,19,-33,2,23*,4,19*
Cc1ccc(-c2nn(-c3ccc(F)cc3)cc2C(=O)NCCCN2CCCC2=O)cc1,nt,0,1,-8,nt,0,nt,nt,nt
CC(=O)Nc1ccc(NC2=C(Cl)C(=O)c3ccccc3C2=O)cc1,-0.81,nt,nt,nt,-39,nt,nt,nt,nt
CC(=O)C1=CCC(c2cccc(Cl)c2)N(S(=O)(=O)c2ccc(C)cc2)C1 (configuration not stated),nt,11,nt,nt,nt,8,nt,nt,nt
O=C1/C(=C/c2ccco2)CCC1C1CCCC1 (configuration not stated),-0.82,-10,1,-13,1,3,nt,nt,nt
COc1ccc(O)c(/C=N/NC(=S)Nc2cccnc2)c1,0.1,5,29*,-3,-3,1,15,8,17*
CCOC(=O)[C@]12CCCC=C1N(Cc1ccccc1)C(=O)[C@H](CC(=O)NCc1cccs1)C2,nt,14,nt,nt,nt,6,nt,nt,nt
Cc1ccsc1C(=O)OCC(=O)NC1CCCCC1,nt,-9,21*,nt,nt,-13,-5,-5,0
CC(C)N1CCN(S(=O)(=O)c2ccccc2)c2ccccc21,nt,-1,-2,4,nt,-2,nt,nt,nt
Oc1c(N=Nc2ccccn2)ccc2ccccc12,-0.74,15,24*,15,13,17,15,2,99*
CC1(c2nc3ccccc3cc2C#N)OCCO1,nt,3,5,nt,nt,-8,nt,nt,nt
Cc1c(CN2CCC(CO)(CCOc3ccccc3)CC2)c(=O)n(-c2ccccc2)n1C,-1,-10,34*,-11,1,4,1,5,-2
Cn1c(=O)c([N+](=O)[O-])c(NCCCn2ccnc2)c2ccccc21,-0.34,-2,-6,-3,nt,9,nt,nt,nt
Cc1ccc(NC(=O)c2cc(S(=O)(=O)N3CCCCC3)ccc2N2CCOCC2)c(C)c1,nt,-14,-4,nt,nt,-1,nt,nt,nt
COc1ccc(-c2cc(C(F)(F)F)c3c(N)c(C(=O)NCCSC)sc3n2)cc1,nt,6,22*,6,nt,-4,74*,73*,14*
Cc1ccc(S(=O)(=O)/N=C2/NC(=O)/C(=C/c3cc([N+](=O)[O-])ccc3O)S2)cc1,nt,18,27*,0,nt,8,10,15,-2
NNC(=O)c1oc2nc(-c3cccs3)cc(-c3ccco3)c2c1N,nt,4,22*,-34,nt,-14,12,14,-2
